A word on the IC50: it is the point on the concentration scale where inhibition reaches its midpoint. A low value points to inhibition by little substance.

Activity calls are given as the source filed them. The rule behind the calls is not given here.

The subject of data set [1] is NCI-H1703. Kind of data set: Antiproliferative activity against human NCI-H1703 cells after 72 hrs by MTT assay. The data set is classed as functional, cell-based. The following applies: NCI-H1703, 72 h. A digest of the protocol:
(§1)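 Compounds (10 mM DMSO stocks, final DMSO ≤0.1%) added at increasing concentrations in PBS, incubated 72 h at 37 °C. MTT read-out, six repeats per concentration, at least two independent experiments.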
For orientation: Formazan colour is commonly taken as a measure of viable cells.

The test system of another data set is NCI-H441. Kind of data set: Antiproliferative activity against human NCI-H441 cells after 72 hrs by MTT assay. The data set is classed as functional, cell-based. Particulars: NCI-H441, 72 h. A digest of the protocol:
as §1

Data set [2] can be described thus: Antiproliferative activity against human NCI-H1373 cells after 72 hrs by MTT assay. The class given is functional, cell-based. The following applies: NCI-H1373, 72 h. An outline of the steps:
as §1

A further data set concerns NCI-H2122. Kind of data set: Antiproliferative activity against human NCI-H2122 cells after 72 hrs by MTT assay. The data set is classed as functional, cell-based. The following applies: NCI-H2122, 72 h. A digest of the protocol: as §1
A short description of data set [3]: Antiproliferative activity against human NCI-H1944 cells after 72 hrs by MTT assay. The class given is functional, cell-based. Particulars: NCI-H1944, 72 h. A digest of the protocol: as §1
Data set [4] relates to NCI-H1703. The data set can be described thus: Antitumor activity against human NCI-H1703 cells xenografted in athymic NCr Charles river nu/nu mouse assessed as reduction of tumor growth at 6 umol/kg, iv administered 3 times a week for 3 weeks relative to vehicle treated control. The data set is classed as functional, organism-based. A digest of the protocol:
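H1703 xenografts (5×10^6 cells s.c., flank) in 7-week-old female athymic NCr-nu/nu mice, treated from tumor size ≥2×2×2 mm. Mice killed 2 h after the last dose; tumors excised and weighed. 13–15 mice/group; Mann-Whitney test against vehicle.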
(In general: A xenograft is tissue or cells of one species grown in another, often human tumour cells in immunodeficient mice.)

Data set [5] relates to Mus musculus. The data set can be described thus: Toxicity in human NCI-H1703 cells xenografted athymic NCr nu/nu Charles river mouse assessed as change in body weight at 6 umol/kg, iv administered 3 times a week for 3 weeks (reference value: 22.5 +/- 0.4g). The data set is classed as organism-based. The following applies: in vivo, 504 h.
Data set [6] can be described thus: Activation of JNK phosphorylation at Thr183 and Tyr185 in human NCI-H1703 cells at 1 uM within 30 mins by Western blot analysis. The class given is cell-based.
The target in data set [7] is T1, Dual specificity mitogen-activated protein kinase kinase 4 (Homo sapiens) (UniProt P45985).
T1 sequence (whole entry): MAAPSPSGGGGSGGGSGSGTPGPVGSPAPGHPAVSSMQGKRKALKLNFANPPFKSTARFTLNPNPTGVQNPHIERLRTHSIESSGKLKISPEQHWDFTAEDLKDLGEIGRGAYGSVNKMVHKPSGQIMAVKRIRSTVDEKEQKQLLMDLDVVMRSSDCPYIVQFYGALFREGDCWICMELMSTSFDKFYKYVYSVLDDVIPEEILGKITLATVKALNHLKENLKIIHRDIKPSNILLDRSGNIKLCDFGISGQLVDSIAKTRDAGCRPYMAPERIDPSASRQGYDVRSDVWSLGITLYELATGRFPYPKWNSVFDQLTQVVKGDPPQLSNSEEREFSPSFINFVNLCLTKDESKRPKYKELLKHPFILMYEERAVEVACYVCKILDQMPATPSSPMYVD
Kind of data set: Activation of SEK1 phosphorylation at Thr261 in human NCI-H1703 cells at 1 uM by Western blot analysis. The data set is classed as cell-based. A digest of the protocol: (§2)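 Lysates immunoblotted with phospho-specific antibodies against SEK1/MKK4, SAPK/JNK, ATF2 and c-jun. Membranes reprobed for total SAPK/JNK as loading control. Representative blots shown.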
For orientation: In western blotting, separated proteins are transferred to a membrane and probed.

Data set [8] can be described thus: Activation of JNK phosphorylation in human NCI-H1703 cells assessed as ATF2 phosphorylation at Thr71 at 1 uM by Western blot analysis. The class given is cell-based. A digest of the protocol:
as §2

Data set [9] in a line: Activation of JNK phosphorylation in human NCI-H1703 cells assessed as increase in ATF3 protein level at 1 uM within 2 hrs by Western blot analysis. The data set is classed as cell-based.
Data set [10] is described as follows: Activation of JNK phosphorylation in human NCI-H1703 cells assessed as ATF2 phosphorylation at Thr71 at 1 uM pretreated for 30 mins by Western blot analysis in presence of JNK inhibitor 1,9-pyrazoloanthrone. The data set is classed as cell-based. An outline of the steps: (§3)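 Before compound exposure (1 μM), H1703 cells received the JNK inhibitor 1,9-pyrazoloanthrone at 50 μM for 30 min. Phosphorylated JNK, ATF2 and c-jun, and ATF3 protein, then detected by Western blot. Representative blots shown.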

A short description of data set [11]: Activation of JNK phosphorylation in human NCI-H1703 cells assessed as increase in ATF3 protein level at 1 uM within 2 hrs by Western blot analysis in presence of JNK inhibitor 1,9-pyrozoloanthrone. The class given is cell-based. A digest of the protocol: as §3
The nature of data set [12]: Activation of JNK phosphorylation in human NCI-H1703 cells assessed as increase in ATF3 mRNA level at 1 uM after 1.5 hrs by quantitative real-time PCR analysis relative to control. The class given is cell-based. A digest of the protocol: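 Cells were H1703 treated with compound or DMSO control. Total RNA was isolated and residual genomic DNA removed. ATF3 mRNA was measured by quantitative RT-PCR with β-actin as internal control. Reported as mean ± SE.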

Data set [13] concerns NCI-H1703. Kind of data set: Induction of apoptosis in human NCI-H1703 cells assessed as caspase 3 activation after 1 to 6 hrs by Western blot analysis. The class given is functional, cell-based.
Data set [14] concerns NCI-H1703. Kind of data set: Induction of apoptosis in human NCI-H1703 cells assessed as caspase 7 activation after 1 to 6 hrs by Western blot analysis. The class given is functional, cell-based.
Data set [15] deals with NCI-H1703. Kind of data set: Induction of apoptosis in human NCI-H1703 cells assessed as apoptotic cells at 1 uM after 6 hrs by FACS analysis (reference value: 0.05%). The class given is functional.
The test system of data set [16] is NCI-H1703. Kind of data set: Upregulation of ATF3 expression in human NCI-H1703 cells at 1 uM pretreated with ATF3 siRNA for 48 hrs before compound challenge measured after 8 hrs by Western blot analysis. The data set is classed as functional, cell-based. An outline of the steps: (§4)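 H1703 cells at 60% confluence transfected with ATF3 siRNA, nonsilencing siRNA or reagent only (mock). After 48 h, cells treated with 1 μM compound or equal-volume DMSO for 8 h, then lysed. Western blots probed for ATF3, cleaved PARP p85 and cleaved caspase-3, with β-actin as loading control.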

In data set [17] the test system is NCI-H1703. The data set can be described thus: Induction of apoptosis in human NCI-H1703 cells assessed as PARP p85 cleavage at 1 uM pretreated with ATF3 siRNA for 48 hrs before compound challenge measured after 8 hrs by Western blot analysis. The data set is classed as functional, cell-based. An outline of the steps:
as §4

The test system of data set [18] is NCI-H1703. Kind of data set: Induction of apoptosis in human NCI-H1703 cells assessed as caspase 3 cleavage at 1 uM pretreated with ATF3 siRNA for 48 hrs before compound challenge measured after 8 hrs by Western blot analysis. The data set is classed as functional, cell-based. An outline of the steps:
as §4

Data set [19] relates to NCI-H1703. The data set can be described thus: Antitumor activity against human NCI-H1703 cells xenografted in NCr nu/nu Charles river mouse assessed as tissue death in tumor at 6 umol/kg, iv administered 3 times a week for 3 weeks by H and E staining method relative to control. The data set is classed as functional, organism-based. An outline of the steps: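 Female athymic NCr-nu/nu mice, 7 weeks old, received 5×10^6 H1703 cells s.c. in the flank. Tumors excised 2 h after the last dose, H&E stained, and scored for areas of cell death against vehicle controls.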

In data set [20] the test system is Mus musculus. Kind of data set: Induction of JNK phosphorylation in human NCI-H1703 cells xenografted NCr nu/nu Charles river mouse tumor assessed as increase in ATF3 protein level at 6 umol/kg, iv administered 3 times a week for 3 weeks by immunohistochemical analysis. The data set is classed as functional, organism-based.
Data set [21] is described as follows: Activation of JNK phosphorylation at Thr183 and Tyr185 in human NCI-H1703 cells at 1 uM pretreated for 1 hr measured after 30 mins by Western blot analysis in presence of ROS scavenger tiron.

`CCOC(=O)N1CCN(/[N+]([O-])=N/Oc2ccc([N+](=O)[O-])cc2[N+](=O)[O-])CC1`: the IC50 with NCI-H1703 [1] was 570 nM; in the data set with NCI-H441 it was 940 nM; in [2] it was 860 nM; with NCI-H2122, 3170 nM; in data set [3], more than 10000 nM. Further, the “growth inhibition (GI)” value in the data set on NCI-H1703 [4] is “Active”. The values for the Activity in the data set with Mus musculus [5] and with NCI-H1703 [15] were 24.9 g and 14.4%, respectively. Moreover, the result (in data set [6]; in [7]; in data set [8]; in data set [9]; in the data set with NCI-H1703 [13]; in the data set on NCI-H1703 [14]) was Active. Moreover, the outcome in the data set on NCI-H1703 [19] and with Mus musculus [20] was Active. Besides, the result (in [10]; in [11]; with NCI-H1703 [16]; in the data set with NCI-H1703 [17]; in the data set on NCI-H1703 [18]; in data set [21]) was inactive. Besides, the fold change (FC) in data set [12] stood at 8.

(Values after ChEMBL document CHEMBL1914422, “Activation of the c-Jun N-terminal kinase/activating transcription factor 3 (ATF3) pathway characterizes effective arylated diazeniumdiolate-based nitric oxide-releasing anticancer prodrugs” (J Med Chem, 2011).)
